Data from ChEMBL document CHEMBL4028892, “Discovery of a 1-Methyl-3,4-dihydronaphthalene-Based Sphingosine-1-Phosphate (S1P) Receptor Agonist Ceralifimod (ONO-4641). A S1P1 and S1P5 Selective Agonist for the Treatment of Autoimmune Diseases” (J Med Chem, 2017).
Activity calls are given as the source filed them. No cut-off for these calls is given here.

Key:
[1] = target: T1, Sphingosine 1-phosphate receptor 3 (Homo sapiens, UniProt Q99500); assay: Agonist activity at human S1P3 receptor expressed in CHO-K1 cells assessed as increase in S1P-stimulated calcium influx preincubated for 5 mins followed by S1P stimulation measured every 3 secs by fluorescence method; type: cell-based
T1 sequence (Q99500 whole entry): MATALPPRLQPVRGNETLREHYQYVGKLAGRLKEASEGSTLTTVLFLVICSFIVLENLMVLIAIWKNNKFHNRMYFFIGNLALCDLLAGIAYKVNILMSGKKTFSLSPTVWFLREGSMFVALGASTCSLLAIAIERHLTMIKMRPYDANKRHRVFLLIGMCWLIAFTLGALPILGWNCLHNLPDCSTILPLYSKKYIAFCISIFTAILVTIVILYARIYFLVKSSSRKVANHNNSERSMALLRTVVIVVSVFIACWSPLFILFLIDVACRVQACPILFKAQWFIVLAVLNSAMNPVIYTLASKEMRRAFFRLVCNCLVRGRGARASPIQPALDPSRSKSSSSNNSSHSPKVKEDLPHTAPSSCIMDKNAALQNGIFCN

Homo sapiens = species on record: Homo sapiens; assay: Selectivity ratio of EC50 for human S1P3 receptor to EC50 for human S1P1 receptor
In short: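 Fura2 Ca2+ assay in CHO-K1 cells stably expressing human S1P1 or S1P3. Cells were loaded with 5 μM Fura2-AM in Ham's F12 (10% FBS, 20 mM HEPES pH 7.4, 2.5 mM probenecid) for 60 min at 37 °C, then washed. After a 30 s baseline, compound was added (0.1 nM–30 μM final, DMSO), then 100 nM S1P 5 min later. Ratio read every 3 s (ex 340/380, em 500 nm). Increase ratio (%) = B/A×100 against the DMSO-well S1P peak; EC50 taken from the concentration series; mean of ≥2 data points.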

[2] = target: Sphingosine 1-phosphate receptor 2 (Homo sapiens, UniProt O95136); assay: Agonist activity at human S1P2 receptor expressed in CHO-K1 cells assessed as increase in S1P-stimulated calcium influx preincubated for 5 mins followed by S1P stimulation measured every 3 secs by fluorescence method; type: functional, cell-based
Sphingosine 1-phosphate receptor 2, sequence (O95136 whole entry): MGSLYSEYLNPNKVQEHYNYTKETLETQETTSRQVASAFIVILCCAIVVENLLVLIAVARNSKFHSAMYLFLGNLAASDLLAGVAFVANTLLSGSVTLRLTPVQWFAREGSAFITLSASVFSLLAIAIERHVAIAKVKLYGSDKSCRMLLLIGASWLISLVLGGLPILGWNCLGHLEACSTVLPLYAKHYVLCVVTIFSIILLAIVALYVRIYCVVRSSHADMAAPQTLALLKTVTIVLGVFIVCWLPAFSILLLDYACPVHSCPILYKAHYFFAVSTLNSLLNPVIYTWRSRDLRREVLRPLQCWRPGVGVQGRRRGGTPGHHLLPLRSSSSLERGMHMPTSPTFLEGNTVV

[3] = target: T2, Sphingosine 1-phosphate receptor 1 (Homo sapiens, UniProt P21453); assay: Agonist activity at human S1P1 receptor expressed in CHO-K1 cells assessed as inhibition of forskolin-stimulated cAMP accumulation after 30 mins by ELISA; type: functional, cell-based
T2 sequence (P21453 whole entry): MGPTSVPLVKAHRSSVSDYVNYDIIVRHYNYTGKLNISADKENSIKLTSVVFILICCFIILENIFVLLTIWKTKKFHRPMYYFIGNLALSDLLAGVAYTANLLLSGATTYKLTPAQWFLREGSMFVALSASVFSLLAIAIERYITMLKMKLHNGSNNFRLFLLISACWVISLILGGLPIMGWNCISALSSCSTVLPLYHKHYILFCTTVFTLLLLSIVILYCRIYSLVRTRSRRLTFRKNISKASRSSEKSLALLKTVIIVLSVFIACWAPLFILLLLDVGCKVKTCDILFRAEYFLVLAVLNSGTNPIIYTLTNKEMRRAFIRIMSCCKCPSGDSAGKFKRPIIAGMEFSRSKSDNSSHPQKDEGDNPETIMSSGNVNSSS

[4] = target: Sphingosine 1-phosphate receptor 5 (Homo sapiens, UniProt Q9H228); assay: Agonist activity at human S1P5 receptor expressed in CHO-K1 cells assessed as inhibition of forskolin-stimulated cAMP accumulation after 30 mins by ELISA; type: functional, cell-based
Sphingosine 1-phosphate receptor 5, sequence (Q9H228 whole entry): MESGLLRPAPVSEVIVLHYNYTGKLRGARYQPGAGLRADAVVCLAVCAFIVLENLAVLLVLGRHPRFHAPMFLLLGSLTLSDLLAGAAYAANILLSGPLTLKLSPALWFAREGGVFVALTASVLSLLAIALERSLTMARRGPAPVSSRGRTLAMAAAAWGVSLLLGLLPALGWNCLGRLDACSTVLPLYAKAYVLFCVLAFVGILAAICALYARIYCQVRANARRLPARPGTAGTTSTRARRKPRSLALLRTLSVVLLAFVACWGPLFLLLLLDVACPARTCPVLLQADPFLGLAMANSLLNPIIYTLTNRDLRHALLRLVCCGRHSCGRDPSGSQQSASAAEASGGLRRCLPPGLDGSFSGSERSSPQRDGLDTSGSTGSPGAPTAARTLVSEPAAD

Mus musculus = assay: Decrease in peripheral lymphocyte levels in po dosed BALB/c mouse at 24 hrs by automated hematology analyzer; type: functional
In short: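 Compound given orally to 6-week-old male BALB/c mice. At 4 or 24 h, blood was taken from the abdominal aorta under ether anaesthesia and lymphocytes counted on an automated haematology analyser. Counts expressed as % of the vehicle-group mean; ED50 is the dose lowering counts to 50%. One experiment, five mice.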

[5] = Total clearance in Crl:CD(SD) rat at 0.1 mg/kg, iv by LC-MS/MS analysis; type: ADME, organism-based; settings: in vivo
In short: (§1)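 Single intravenous or oral dose of 0.1 mg/kg to male Crl:CD(SD) rats and to monkeys. Values are means of three animals with SD.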

[6] = AUC (infinity) in Crl:CD(SD) rat at 0.1 mg/kg, iv by LC-MS/MS analysis; type: ADME, organism-based; set-up: dose 0.1 mg/kg, time infinity, route intravenous; settings: in vivo; in short: as §1
[7] = AUC (infinity) in Crl:CD(SD) rat at 0.1 mg/kg, po by LC-MS/MS analysis; type: ADME, organism-based; set-up: dose 0.1 mg/kg, time infinity, route oral; settings: in vivo; in short: as §1
[8] = Cmax in Crl:CD(SD) rat at 0.1 mg/kg, po by LC-MS/MS analysis; type: ADME, organism-based; set-up: dose 0.1 mg/kg, route oral; settings: in vivo; in short: as §1
[9] = Cmax in cynomolgus monkey at 0.1 mg/kg, po by LC-MS/MS analysis; type: ADME, organism-based, Macaca fascicularis; set-up: dose 0.1 mg/kg, route oral; settings: in vivo; in short: as §1
[10] = Total clearance in cynomolgus monkey at 0.1 mg/kg, iv by LC-MS/MS analysis; type: ADME, organism-based, Macaca fascicularis; settings: in vivo; in short: as §1
[11] = Half life in Crl:CD(SD) rat at 0.1 mg/kg, iv by LC-MS/MS analysis; type: ADME, organism-based; settings: in vivo; in short: as §1
[12] = Half life in Crl:CD(SD) rat at 0.1 mg/kg, po by LC-MS/MS analysis; type: ADME, organism-based; settings: in vivo; in short: as §1
[13] = Half life in cynomolgus monkey at 0.1 mg/kg, iv by LC-MS/MS analysis; type: ADME, organism-based, Macaca fascicularis; settings: in vivo; in short: as §1
[14] = Half life in cynomolgus monkey at 0.1 mg/kg, po by LC-MS/MS analysis; type: ADME, organism-based, Macaca fascicularis; settings: in vivo; in short: as §1
[15] = Volume of distribution at steady state in Crl:CD(SD) rat at 0.1 mg/kg, iv by LC-MS/MS analysis; type: ADME, organism-based; settings: in vivo, read-out: Vdss; in short: as §1
[16] = Oral bioavailability in cynomolgus monkey at 0.1 mg/kg by LC-MS/MS analysis; type: ADME, organism-based, Macaca fascicularis; settings: in vivo; in short: as §1
Rattus norvegicus = assay: Antiarthritic activity in bovine type 2 collagen-induced Lewis rat arthritis model at 0.1 mg/kg, po qd administered up to 27 days; type: functional, organism-based
In short: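 Female Lewis rats were immunised with bovine type II collagen in incomplete Freund's adjuvant on days 0 and 7. Compound (0.03 or 0.1 mg/kg) or 0.5% methylcellulose was given orally once daily, days 0–27. Paw oedema/erythema was scored. Groups: n = 9–10 treated/control, normal n = 5. Mean ± SE, Steel test.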

Cynomolgus monkey [17] = assay: Toxicity in unrestrained conscious cynomolgus monkey assessed as decrease in heart rate at 100 mg/kg, po administered as single dose measured after 4 to 24 hrs; type: organism-based, Macaca fascicularis; settings: in vivo
In short: (§2)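 Single oral dose of 1, 10 or 100 mg/kg to unrestrained conscious monkeys. Heart rate was followed from 4 to 24 h after dosing and its decrease expressed against the pretreatment value. Plasma concentration was sampled at 4 and 24 h.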

Cynomolgus monkey [18] = assay: Toxicity in unrestrained conscious cynomolgus monkey assessed as decrease in heart rate at 100 mg/kg, po administered as single dose measured at 4 hrs relative to control; type: organism-based, Macaca fascicularis; set-up: scale not given: the % may be the effect or the level left; settings: in vivo; in short: as §2
[19] = Plasma concentration in unrestrained conscious cynomolgus monkey at 1 mg/kg, po measured at 4 hrs; type: ADME, organism-based, Macaca fascicularis; in short: as §2
[20] = Plasma concentration in unrestrained conscious cynomolgus monkey at 10 mg/kg, po measured at 4 hrs; type: ADME, organism-based, Macaca fascicularis; in short: as §2
[21] = Plasma concentration in unrestrained conscious cynomolgus monkey at 100 mg/kg, po measured at 4 hrs; type: ADME, organism-based, Macaca fascicularis; in short: as §2
[22] = Plasma concentration in unrestrained conscious cynomolgus monkey at 100 mg/kg, po measured at 24 hrs; type: ADME, organism-based, Macaca fascicularis; in short: as §2
Cynomolgus monkey [23] = assay: Decrease in peripheral lymphocyte levels in unrestrained conscious cynomolgus monkey at 0.01 to 0.03 mg/kg, po administered as single dose measured after 4 to 24 hrs by automated hematology analyzer; type: functional, organism-based; settings: Macaca fascicularis
In short: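 Single oral doses of 0.01 and 0.03 mg/kg to monkeys. Peripheral lymphocyte counts were followed from 4 to 24 h after administration.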

[24] = target: T2, Sphingosine 1-phosphate receptor 1; assay: Displacement of [33P]-S1P from human S1P1 receptor expressed in CHO-K1 cells after 60 mins by scintillation counting method; type: cell-based
[25] = target: T3, Sphingosine 1-phosphate receptor 1 (Rattus norvegicus, UniProt P48303); assay: Displacement of [33P]-S1P from rat S1P1 receptor after 60 mins by scintillation counting method
T3 sequence (P48303 whole entry): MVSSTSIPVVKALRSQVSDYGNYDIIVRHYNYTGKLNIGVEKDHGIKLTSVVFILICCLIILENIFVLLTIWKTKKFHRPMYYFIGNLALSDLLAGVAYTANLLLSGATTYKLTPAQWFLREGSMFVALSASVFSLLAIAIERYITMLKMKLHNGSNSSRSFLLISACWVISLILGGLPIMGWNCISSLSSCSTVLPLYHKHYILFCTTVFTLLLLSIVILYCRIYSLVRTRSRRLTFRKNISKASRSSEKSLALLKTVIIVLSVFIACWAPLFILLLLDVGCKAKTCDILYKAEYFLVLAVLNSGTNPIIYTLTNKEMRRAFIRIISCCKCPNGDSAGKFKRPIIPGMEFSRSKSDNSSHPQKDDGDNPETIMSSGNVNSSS

[26] = target: T3, Sphingosine 1-phosphate receptor 1; assay: Agonist activity at rat S1P1 receptor assessed as inhibition of forskolin-stimulated cAMP accumulation after 30 mins by ELISA; type: functional
[27] = Cmax in bovine type 2 collagen-induced Lewis rat arthritis model at 0.03 mg/kg, po qd administered up to 27 days; type: ADME, organism-based; set-up: dose 0.03 mg/kg, route oral; settings: in vivo
[28] = Cmax in bovine type 2 collagen-induced Lewis rat arthritis model at 0.1 mg/kg, po qd administered up to 27 days; type: ADME, organism-based; set-up: dose 0.1 mg/kg, route oral; settings: in vivo
[29] = target: T1, Sphingosine 1-phosphate receptor 3; assay: Displacement of [33P]-S1P from human S1P3 receptor expressed in CHO-K1 cells after 60 mins by scintillation counting method; type: cell-based
[30] = target: T2, Sphingosine 1-phosphate receptor 1; assay: Downregulation of human S1P1 receptor expressed in CHO-K1 cell membranes assessed as concentration required to induce downregulation of receptor by 90% by flow cytometric method; type: cell-based

CCCc1ccc(COc2ccc3c(c2)CCC(CN2CC(C(=O)O)C2)=C3C)c(OC)c1
EC50 [1]: > 30000 nM | Ratio EC50 (Homo sapiens): > 30000 | EC50 [2]: > 30000 nM | EC50 [3]: 0.027 nM | EC50 [4]: 0.33 nM | ED50 (Mus musculus): 0.029 mg/kg | clearance [5]: 5.63 mL/min/kg | AUC(0-inf) [6]: 302 ng·h/mL | AUC(0-inf) [7]: 229 ng·h/mL | Cmax [8]: 7.47 ng/mL | Cmax [9]: 28.4 ng/mL | clearance [10]: 1.06 mL/min/kg | half-life [11]: 16 h | half-life [12]: 17 h | half-life [13]: 30 h | half-life [14]: 29 h | Vd [15]: 7.15 L/kg | bioavailability [16]: 66.5% | Activity (Rattus norvegicus): Active | Activity (Cynomolgus monkey [17]): Toxic | Activity (Cynomolgus monkey [18]): 19% | concentration at 4 h [19]: 320 ng/mL | concentration at 4 h [20]: 3570 ng/mL | concentration at 4 h [21]: 13500 ng/mL | concentration at 24 h [22]: 11100 ng/mL | Activity (Cynomolgus monkey [23]): Active | Ki [24]: 0.626 nM | Ki [25]: 0.772 nM | EC50 [26]: 0.0286 nM | Cmax [27]: 5.76 nM | Cmax [28]: 21.5 nM | Ki [29]: > 5630 nM | Activity [30]: 25 nM
